Reference: ChEMBL document CHEMBL4814076, “Discovery of a Potent and Selective Covalent Inhibitor of Bruton's Tyrosine Kinase with Oral Anti-Inflammatory Activity” (ACS Med Chem Lett, 2021)
pIC50, pKi: −log10 of the molar value. Calls of active or inactive are those of the source. No cut-off for these calls is given here.

Key:
[1] = Half life of the compound at 25 degreeC; type: physicochemical
[2] = target: Tyrosine-protein kinase BTK (Mus musculus, UniProt P35991); assay: Inhibition of BTK in C57Bl/6 mouse splenocyte assessed as reduction in anti-IgM-induced CD69 expression incubated for 1 hr followed anti-IgM stimulation and measured after overnight by flow cytometry analysis; type: tissue-based
Procedure, shortened: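 Mouse splenocytes stimulated with anti-IgM. CD69 expression measured as the read-out.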

[3] = target: T1, Tyrosine-protein kinase BTK (Homo sapiens, UniProt Q06187); assay: Covalent inhibition of recombinant human GST-tagged BTK (2 to 659 end residues) expressed in baculovirus expression system assessed as inhibition constant using NH2-KKKAPFSWYLPEEG as substrate measured every 2 mins for 2 hrs in presence of ATP by microplate reader assay
[4] = Inhibition of BTK in Wistar rat whole blood assessed as reduction in anti-IgD-induced B220/CD86+ expression incubated for 1 hr followed anti-IgD stimulation and measured after overnight by flow cytometry analysis; type: tissue-based
Procedure, shortened: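 B-cell activation induced by anti-IgD in rat whole blood, read as B220+CD86+ cells.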

[5] = target: T1, Tyrosine-protein kinase BTK; assay: Covalent inhibition of recombinant human GST-tagged BTK (2 to 659 end residues) expressed in baculovirus expression system assessed as inactivation constant using NH2-KKKAPFSWYLPEEG as substrate measured every 2 mins for 2 hrs in presence of ATP by microplate reader assay
[6] = target: T1, Tyrosine-protein kinase BTK; assay: Covalent inhibition of recombinant human GST-tagged BTK (2 to 659 end residues) expressed in baculovirus expression system assessed as Kinact/Ki ratio using NH2-KKKAPFSWYLPEEG as substrate measured every 2 mins for 2 hrs in presence of ATP by microplate reader assay
[7] = target: T1, Tyrosine-protein kinase BTK; assay: Binding affinity to recombinant unphosphorylated human GST-tagged BTK kinase domain (389 to 659 residues) expressed in insect cells incubated for 1 hr by Lanthascreen assay
[8] = target: T1, Tyrosine-protein kinase BTK; assay: Time dependent inhibition of recombinant human GST-tagged BTK (2 to 659 end residues) expressed in baculovirus expression system using NH2-KKKAPFSWYLPEEG as substrate measured every 2 mins for 2 hrs in presence of ATP by microplate reader assay
[9] = Half life in human pooled liver microsomes at 1 uM measured up to 60 mins in presence of NADPH by LC-MS/MS analysis; type: ADME, Microsome

Chain of Tyrosine-protein kinase BTK (Mus musculus, UniProt P35991) (P35991 whole entry): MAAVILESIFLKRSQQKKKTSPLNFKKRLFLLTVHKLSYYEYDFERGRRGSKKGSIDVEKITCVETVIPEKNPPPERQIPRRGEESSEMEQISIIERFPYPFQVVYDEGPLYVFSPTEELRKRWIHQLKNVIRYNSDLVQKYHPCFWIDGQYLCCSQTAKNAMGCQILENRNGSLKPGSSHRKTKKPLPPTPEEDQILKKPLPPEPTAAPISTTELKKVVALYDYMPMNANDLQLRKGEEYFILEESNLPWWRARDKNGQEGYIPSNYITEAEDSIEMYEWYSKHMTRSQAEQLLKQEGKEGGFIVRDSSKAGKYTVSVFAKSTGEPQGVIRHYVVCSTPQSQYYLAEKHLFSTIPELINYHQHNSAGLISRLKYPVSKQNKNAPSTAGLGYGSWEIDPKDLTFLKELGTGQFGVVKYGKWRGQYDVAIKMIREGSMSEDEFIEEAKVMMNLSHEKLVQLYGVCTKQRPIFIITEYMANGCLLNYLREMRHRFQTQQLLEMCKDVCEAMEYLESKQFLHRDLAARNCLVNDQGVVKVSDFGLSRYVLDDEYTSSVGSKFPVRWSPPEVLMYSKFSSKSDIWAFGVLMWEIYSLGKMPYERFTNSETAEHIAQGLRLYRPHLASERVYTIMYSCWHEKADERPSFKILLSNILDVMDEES
T1 sequence (Q06187 whole entry): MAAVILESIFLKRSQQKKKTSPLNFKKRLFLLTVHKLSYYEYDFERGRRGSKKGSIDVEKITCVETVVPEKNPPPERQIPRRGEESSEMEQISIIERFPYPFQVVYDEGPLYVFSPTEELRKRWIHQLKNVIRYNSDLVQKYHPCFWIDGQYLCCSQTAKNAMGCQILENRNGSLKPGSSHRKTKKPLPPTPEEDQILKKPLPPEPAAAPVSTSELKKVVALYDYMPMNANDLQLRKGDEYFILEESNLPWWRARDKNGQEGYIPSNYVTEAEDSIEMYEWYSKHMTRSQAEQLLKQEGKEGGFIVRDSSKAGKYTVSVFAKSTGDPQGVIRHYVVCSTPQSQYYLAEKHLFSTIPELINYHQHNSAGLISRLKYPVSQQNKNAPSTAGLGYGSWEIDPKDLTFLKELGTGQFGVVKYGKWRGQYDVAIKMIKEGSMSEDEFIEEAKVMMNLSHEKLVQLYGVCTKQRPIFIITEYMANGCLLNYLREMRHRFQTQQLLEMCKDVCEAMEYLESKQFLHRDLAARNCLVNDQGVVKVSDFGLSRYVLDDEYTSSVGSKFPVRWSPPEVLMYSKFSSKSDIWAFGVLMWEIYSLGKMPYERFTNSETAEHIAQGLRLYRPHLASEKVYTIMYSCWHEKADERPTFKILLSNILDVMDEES

Row | SMILES | pIC50 [2] | pKi [3] | Kinact [5] [s⁻¹] | Ratio [6] [M⁻¹ s⁻¹] | pIC50 ([4]; Rattus norvegicus, Blood, 1 h) | also measured
1 | O=C(N[C@@H]1CCCNC1)c1sc2nccc3c2c1NC(=O)N3c1ccc(Oc2ccccc2)cc1F | – | – | – | – | – | half-life [1]: 46 h
2 | C=CC(=O)N1CCC[C@@H](NC(=O)c2sc3nccc4c3c2NC(=O)N4c2ccccc2)C1 | – | 5.19 | 0.000807 | 126 | – | –
3 | CCC(=O)N1CCC[C@@H](NC(=O)c2sc3nccc4c3c2NC(=O)N4c2ccc(OC(C)C)cc2)C1 | – | – | – | – | – | pIC50 [7]: 5.18
4 | C=CC(=O)N1CCC[C@@H](NC(=O)c2sc3nccc4c3c2NC(=O)N4c2ccc(OC(C)C)cc2)C1 | – | 5.37 | 0.000256 | 60.7 | – | inhibition [8]: Active; pIC50 [7]: 6.92
5 | CC(C)Oc1ccc(N2C(=O)Nc3c(C(=O)N[C@@H]4CCCNC4)sc4nccc2c34)cc1 | – | – | – | – | – | pIC50 [7]: 5.46
6 | C=CC(=O)N1CCC[C@@H](NC(=O)c2sc3nccc4c3c2NC(=O)N4c2cc(OC(C)C)ccc2C)C1 | – | 5.48 | 0.000222 | 67.5 | – | –
7 | C=CC(=O)N1CC[C@H](NC(=O)c2sc3nccc4c3c2NC(=O)N4c2ccc(Oc3ccccc3)cc2C)C1 | 7.52 | 6.66 | – | – | 6.19 | –
8 | C=CC(=O)N1CCC[C@@H](NC(=O)c2sc3nccc4c3c2NC(=O)N4c2ccc(OC(C)C)cc2C)C1 | 7.38 | 6.47 | – | – | 6.34 | –
9 | C=CC(=O)N1CCC[C@@H](NC(=O)c2sc3nccc4c3c2NC(=O)N4c2ccccc2C)C1 | – | 5.80 | 0.000573 | 363 | – | –
10 | C=CC(=O)N1CCC[C@@H](NC(=O)c2sc3nccc4c3c2NC(=O)N4c2ccc(Oc3ccccc3)cc2C(F)(F)F)C1 | – | 5.73 | 0.000177 | 95.7 | – | –

Second part, led by results:

Row | pIC50 [2] | pKi [3] | Kinact [5] [s⁻¹] | Ratio [6] [M⁻¹ s⁻¹] | pIC50 ([4]; Rattus norvegicus, Blood, 1 h) | SMILES | also measured
11 | 6.40 | 6.82 | – | – | – | C=CC(=O)N1CCC[C@@H](NC(=O)c2sc3nccc4c3c2NC(=O)N4c2ccc(Oc3ccccc3)cc2C)C1 (stereo in doubt; 16) | pIC50 [4]: 5.61
12 | 6.89 | 6.85 | – | – | 5.76 | C=CC(=O)N1CC(NC(=O)c2sc3nccc4c3c2NC(=O)N4c2ccc(Oc3ccccc3)cc2C)C1 | –
13 | 8.10 | 7.93 | – | – | 6.89 | C=CC(=O)C[C@@H]1CC[C@@H](NC(=O)c2sc3nccc4c3c2NC(=O)N4c2ccc(Oc3ccccc3)cc2C)C1 | –
14 | 7.10 | 7.83 | 0.000257 | 17400 | 7.00 | C=CC(=O)N[C@H]1CCC[C@H]1NC(=O)c1sc2nccc3c2c1NC(=O)N3c1ccc(Oc2ccccc2)cc1C | –
15 | 7.72 | 8.32 | – | – | – | C=CC(=O)N1CCC[C@@H](NC(=O)c2sc3nccc4c3c2NC(=O)N4c2ccc(Oc3ccccc3)cc2C)C1 (stereo in doubt; 17) | half-life at 1 µM [9]: < 4 min; pIC50 [4]: 6.85
16 | 7.70 | 8.04 | – | – | 6.74 | C=CC(=O)N1CCC[C@@H](NC(=O)c2sc3nccc4c3c2NC(=O)N4c2ccc(Oc3ccccc3)cc2F)C1 | –
17 | 8.12 | 7.28 | – | – | 6.68 | C=CC(=O)NCCNC(=O)c1sc2nccc3c2c1NC(=O)N3c1ccc(Oc2ccccc2)cc1C | –
18 | 7.89 | 7.91 | – | – | 6.66 | C=CC(=O)N1CCC[C@@H](NC(=O)c2sc3nccc4c3c2NC(=O)N4c2ccc(Oc3ccccc3)cc2Cl)C1 | –
